Assay outcomes as filed in PubChem.
Hits are enriched below; roughly 2.5% of the tested compounds scored in any of these assays.
NALP1 yeast inh: blocks the NALP1 inflammasome reconstituted in yeast; S. cerevisiae NALP1/ASC/caspase-1 growth, X-gal OD620, 72 h; inhibition, % at 10 µM; hit rate 0.61% among 280,000; AID 2071; in the data active = inhibition mostly above about 24%, no sharp cut-off; inactive = mostly below about 32%
MC4R antagonist: human MC4R antagonism in cAMP assay. P32245. MC4R-expressing cells, MTII-stimulated cAMP, LANCE TR-FRET. inhibition, % at 6.5 µM. hit rate 0.48% among 360,000. AID 540295;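 active = inhibition above its plate's cutoff, the mean of tested wells on that plate plus 3 SD, cut at about 29% in these data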;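 note: 0% = Melanotan II alone and 100% = Melanotan II plus saturating MCL0020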
Target sequence (P32245 whole entry, looked up): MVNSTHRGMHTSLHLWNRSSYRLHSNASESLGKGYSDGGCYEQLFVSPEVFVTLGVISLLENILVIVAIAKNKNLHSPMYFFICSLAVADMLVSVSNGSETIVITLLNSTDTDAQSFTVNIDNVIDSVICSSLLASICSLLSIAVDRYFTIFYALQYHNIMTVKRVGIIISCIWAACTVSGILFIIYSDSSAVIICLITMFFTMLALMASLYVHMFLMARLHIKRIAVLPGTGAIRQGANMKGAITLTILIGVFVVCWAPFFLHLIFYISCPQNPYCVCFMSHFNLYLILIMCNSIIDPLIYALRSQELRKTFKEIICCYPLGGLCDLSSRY
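Test system: U2OS cells stably expressing human melanocortin 4 receptor (MC4R); also added: Melanotan II challenge; compound: 6.5 µM single dose; timing: 30-min compound preincubation, 1-h Melanotan II challenge, 1-h detection, room temperature; signal: Eu-cAMP/anti-cAMP TR-FRET, emission 671 nm; repeats: one well per compound, no replicates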
Tb MetRS inh: Trypanosoma brucei MetRS inhibition | purified T. brucei MetRS, ATP depletion, Kinase-Glo luminescence | inhibition, % at 11.9 µM | hit rate 0.4% among 360,000;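 active = inhibition above a per-plate cutoff of the control wells' mean inhibition plus 3 SD, cut at about 5.5% in these data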;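 note: 0% = DMSO wells median and 100% = median of wells with control inhibitor compound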
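Test system – parasite MetRS enzyme · Reagent – substrates ATP, L-methionine and bulk Escherichia coli tRNA · Doses – 11.9 µM compound single dose, 0.9% DMSO · Times – 15 min enzyme-compound preincubation, 2 h reaction, 10 min detection, 25 °C · Signal – Kinase-Glo luminescence, ATP depletion format · Controls – DMSO-only wells as low control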
NLRP3 yeast inh: blocks the NALP3 inflammasome reconstituted in yeast; hit rate 0.39% among 330,000; inhibition, % at 10 µM; Yeast reconstituted NLRP3/ASC/caspase-1, beta-gal luminescence, 24 h;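 active = inhibition of 50% or more; inactive = inhibition below 50%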;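 note: plate controls were induced DMSO wells for no effect and uninduced yeast grown without galactose for full effect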
A1 inh: inhibitors of the anti-apoptotic protein A1, read as caspase activation; caspase activation, % (no concentration beside the values); hit rate 0.066% among 330,000; AID 2462; MEF A1-2A-BIM cells, Caspase-Glo 3/7 luminescence, 3 h; percent of clofoctol response, vehicle zero;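 active = over half of replicate activation scores above 10%, or exactly half above 10 with the replicate mean above 10; inconclusive = replicate mean below 10 yet half the replicates above 10; inactive = over half of replicates below 10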
MC4R barr agon: agonists of human melanocortin 4 receptor (MC4R) beta-arrestin | U2OS MC4R beta-arrestin complementation, luminescence; percent of melanotan II response, DMSO zero | P32245 | AID 540308 | activation, % at 8.9 µM | hit rate 0.98% among 360,000;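 active = activation above a per-plate cutoff, the mean activation of sample wells on that plate plus 3 SD, cut at about 8% in these data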
Tb MetRS conf: Trypanosoma brucei MetRS inhibition confirmed. shares compounds with Tb MetRS inh. inhibition, % at 11.9 µM. hit rate 93% among 1,400. T. brucei MetRS enzyme, luminescence (ATP depletion). AID 624412; in the data active = inhibition above about 7%
Jurkat cytotox: Jurkat T cell cytotoxicity for MetRS hits; inhibition, % at 8.3 µM; Jurkat cells viability, ATP luminescence; shares compounds with Tb MetRS inh; hit rate 12% among 1,400; in the data active = inhibition above about 15%;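 note: 0% = vehicle and 100% = reference inhibitor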
Tb MetRS inh FP: T. brucei MetRS inhibition, orthogonal assay; shares compounds with Tb MetRS inh; purified T. brucei MetRS, fluorescence polarization; inhibition, % at 11.9 µM; hit rate 44% among 1,400; AID 651607; in the data active = inhibition above about 17%;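 note: 0% = vehicle wells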
The depositor's hits bear a star; ? = inconclusive; / = not tested or not shown.

SMILES | NALP1 yeast inh | MC4R antagonist | Tb MetRS inh | NLRP3 yeast inh | A1 inh | MC4R barr agon | Tb MetRS conf | Jurkat cytotox | Tb MetRS inh FP
CCC(=O)N(Cc1ccco1)c1nc(-c2ccc(OC)cc2)cs1 | 6.5 | -11.2 | -0.5 | 17.7 | 0.1 | 6.5 | / | / | /
CCOC(=O)c1sc(=S)n(-c2ccccc2Cl)c1C | 7.0 | -0.2 | -0.2 | 43.6 | -0.7 | 2.6 | / | / | /
CC1(C)N=C(SCC(=O)Nc2ccc(Cl)cc2)C(c2ccccc2)=N1 | 8.9 | 8.8 | 0.9 | 22.0 | 0.9 | 0.0 | / | / | /
COC(=O)c1ccc(C)c(NC(=O)CCn2[nH]c(=O)ccc2=O)c1 | / | -1.9 | -0.2 | 1.5 | / | -2.1 | / | / | /
Clc1cccc(N/N=C(\Cc2nc3ccccc3[nH]2)c2ccccc2)c1 | 25.6 | 8.9 | 58.9* | 22.2 | 0.0 | -2.0 | 89.6* | 2.5 | 98.0*
COC1OC(c2ccccc2)=C(c2cnc(N)nc2)c2ccc(F)cc21 (stereo not drawn) | / | / | -0.5 | / | / | / | / | / | /
O=C(NCc1nc2ccccc2[nH]1)c1ccc([N+](=O)[O-])cc1 | 8.0 | 8.5 | 52.2* | 19.2 | 0.2 | -2.2 | 74.5* | 1.7 | 39.5*
O=C(COc1ccc(Cl)cc1Cl)N/N=C/c1ccc[nH]1 | 10.8 | -3.3 | 6.6* | 19.7 | -1.2 | -1.3 | 36.2* | 1.1 | 26.9*
COc1ccc(NC(=O)N(C)C[C@H]2Oc3c(NC(=O)C4CCCCC4)cccc3C(=O)N([C@H](C)CO)C[C@@H]2C)cc1 | / | 0.6 | -1.2 | -11.9 | 1.2 | 0.3 | / | / | /
COc1ccccc1-c1cccc2nccn12 | / | 9.3 | -0.1 | / | / | 2.7 | / | / | /
CCCCn1c(NC(=O)c2ccc(Br)o2)c(S(=O)(=O)c2ccccc2)c2nc3ccccc3nc21 | -22.5 | 6.5 | 6.0* | 16.8 | 0.4 | 1.4 | 11.3* | 1.2 | 1.0
Cc1ccc(S(=O)(=O)Nc2cccc3ncccc23)cc1 | / | 22.1 | 0.4 | 22.5 | 1.1 | 2.2 | / | / | /
COc1ccc(CNC(=O)CSc2nnc3c(n2)[nH]c2ccccc23)cc1 | 7.8 | 2.7 | 42.2* | 8.5 | 0.3 | -2.0 | 81.4* | 3.5 | 75.0*
C=CCNC(=S)NNC(=O)CSc1nc2ccccc2s1 | 18.6 | 11.0 | 7.6* | 19.1 | 0.1 | -2.0 | 14.1* | 3.8 | 0.7
CCCc1cc(=O)oc2cc(C)cc(OCC(=O)NC(Cc3c[nH]c4ccc(O)cc34)C(=O)O)c12 (stereo not drawn) | -3.2 | 9.4 | 7.0* | -2.2 | -0.2 | -0.4 | 11.9* | -2.6 | -1.4
OC(c1ccc(Cl)cc1)C(O)c1nc2ccccc2[nH]1 (stereo not drawn) | -9.0 | 0.7 | -0.1 | -11.3 | 1.1 | -3.1 | / | / | /
CCN1CCN(C(=O)c2cccc(OC3CCN(S(C)(=O)=O)CC3)c2)[C@@H](C)C1=O | 28.7 | 2.6 | 0.0 | 13.6 | 1.0 | -1.4 | / | / | /
CC=C1OC(n2cnc3c(N)ncnc32)C(O)C1O (stereo not drawn) | / | / | -0.9 | / | / | / | / | / | /
Cc1[nH]c2ccc(F)cc2c(=O)c1SC(F)(F)C(F)C(F)(F)F (stereo not drawn) | 16.8 | 11.5 | 13.0* | 6.2 | 0.1 | -1.9 | 19.8* | 1.9 | 7.3
S=C(N/N=C/c1cccc2ccccc12)Nc1cccc(Cl)c1 | -3.7 | 2.9 | 5.8* | 26.2 | -0.1 | 0.5 | -0.1 | 5.2 | 3.0
Cc1ncc([N+](=O)[O-])n1CC(=O)Nc1ccc(Br)cc1 | 9.2 | 13.8 | 6.1* | 12.7 | 1.2 | -0.7 | 13.8* | -6.3 | -0.5
